# The source made the active and inactive calls.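 Rule for the calls: active = apoptotic subG1 cells at or above 20% at some dose above 100 nM; inactive = subG1 cells below 20% at every dose.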
# Test: HeLa subG1 and cell-cycle phase fractions – FACS, counter-screen for Wee1 degradation inhibitor project, late-stage follow-up (AID 463177)
# Settings: PI FACS subG1 fraction, 20 h; G1 fraction: HeLa apoptosis, G1 phase cells, at 5 µM; G2 fraction: HeLa apoptosis, G2 phase cells, at 5 µM; S fraction: HeLa apoptosis, S phase cells, at 5 µM; subG1 cells, higher = apoptosis: at 5 µM (top of the series)
# How it was run: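 Material: parental HeLa cells; times: compound exposure 20 h, then overnight ethanol fixation at -20 °C; detection: flow cytometry of propidium iodide DNA stain with RNase A, ethanol-fixed cells; read-out: Cell-cycle phase fractions (%), subG1 marking apoptosis; benchmarks: DMSO vehicle-treated cells as reference for fold change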
structure (smiles),measurement,value
c1ccc2[nH]c(CNc3nc(N4CCOCC4)nc4c3ncn4-c3ccsc3)nc2c1,G1 fraction,24.9%
same,G2 fraction,4.14%
same,S fraction,22.5%
same,"subG1 cells, higher = apoptosis",47.6% (active)
O=[N+]([O-])c1cccc2[nH]c(CNc3nc(N4CCOCC4)nc4c3ncn4-c3ccsc3)nc12,G1 fraction,41.5%
same,G2 fraction,9.18%
same,S fraction,22.8%
same,"subG1 cells, higher = apoptosis",26.3% (active)
